From ChEMBL document CHEMBL1138753, “Synthesis and biological activity of analogues of the antimicrotubule agent N,beta,beta-trimethyl-L-phenylalanyl-N(1)-[(1S,2E)-3-carboxy-1-isopropylbut-2-enyl]- N(1),3-dimethyl-L-valinamide (HTI-286)” (J Med Chem, 2004)

Legend:
[1] = Concentration required to inhibit tumor cell growth in KB-3-1 cells; format: functional, cell-based, Homo sapiens; conditions: Homo sapiens, KB 3-1
Method in brief: (§1)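 Cytotoxicity was measured in paclitaxel-sensitive KB-3-1 cells and in KB-8-5 and KB-V1 cells, which express moderate and high P-glycoprotein respectively. Result is the average IC50 (nM) ± SEM; SEM is omitted where it is below 10% of the average.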

Tubulin beta-1 chain [2] = molecular target: T1, Tubulin beta-1 chain (Homo sapiens, UniProt Q9H4B7); assay: Percent inhibition of tubulin polymerization at 0.3 uM concentration; format: functional
T1 sequence (Q9H4B7 whole entry): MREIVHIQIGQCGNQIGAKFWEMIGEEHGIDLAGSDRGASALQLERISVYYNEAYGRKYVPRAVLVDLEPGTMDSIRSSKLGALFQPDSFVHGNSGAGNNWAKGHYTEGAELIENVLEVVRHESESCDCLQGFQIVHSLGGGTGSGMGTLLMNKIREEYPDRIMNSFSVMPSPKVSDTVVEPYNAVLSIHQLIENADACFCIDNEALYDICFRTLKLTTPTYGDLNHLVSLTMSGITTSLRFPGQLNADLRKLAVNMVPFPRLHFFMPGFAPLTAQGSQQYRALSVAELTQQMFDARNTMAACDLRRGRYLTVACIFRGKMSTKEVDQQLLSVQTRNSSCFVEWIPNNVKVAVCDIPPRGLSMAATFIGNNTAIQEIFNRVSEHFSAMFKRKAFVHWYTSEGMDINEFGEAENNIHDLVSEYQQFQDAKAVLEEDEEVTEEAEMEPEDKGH

KB [3] = assay: Concentration required to inhibit tumor cell growth in KB-8-5 cells; format: functional, cell-based, Homo sapiens; conditions: Homo sapiens, KB; method in brief: as §1
Tubulin beta-1 chain [4] = molecular target: T1, Tubulin beta-1 chain; assay: Binding affinity towards tubulin
KB [5] = assay: Concentration required to inhibit tumor cell growth in KB-V1 cells; format: functional, cell-based; conditions: Homo sapiens; method in brief: as §1
Mus musculus [6] = assay: Minimum tolerated dose was evaluated in lox melanoma human tumor graft model in athymic mice when administered intravenously
Mus musculus [7] = assay: Minimum effective dose was evaluated in lox melanoma human tumor graft model in athymic mice when administered intravenously; conditions: iv, read-out: MED
LOX IMVI = assay: Inhibitory concentration against Lox melanoma cells; format: functional, cell-based; conditions: Homo sapiens
Method in brief: (§2)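 Cytotoxicity panel covered tumor lines differing in P-glycoprotein expression. Lox melanoma and KM20 have none; NCI-H1299, HCT-15 and S1 express it. Result is the average IC50 (nM) ± SEM.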

NCI-H1299 = assay: Inhibitory concentration against NCI-H1299 cells was evaluated; format: functional, cell-based; conditions: Homo sapiens; method in brief: as §2
HCT-15 = assay: Inhibitory concentration against HCT-15 cells was evaluated; format: functional, cell-based; conditions: Homo sapiens; method in brief: as §2
[8] = Inhibitory concentration against KM20 cells was evaluated; format: functional, cell-based, Homo sapiens; method in brief: as §2
[9] = Inhibitory concentration against S1 cells was evaluated; format: functional, cell-based; method in brief: as §2
Tubulin beta-1 chain [10] = molecular target: T1, Tubulin beta-1 chain; assay: Binding affinity towards tubulin; d = weak binding

| Structure (SMILES) | IC50 [1] [nM] | inhibition (Tubulin beta-1 chain [2]) [%] | IC50 (KB [3]) [nM] | Kd (Tubulin beta-1 chain [4]) [nM] | IC50 (KB [5]) [nM] | MTD (Mus musculus [6]) [mg/kg] | minimal effective dose (Mus musculus [7]) [mg/kg] | IC50 (LOX IMVI) [nM] | IC50 (NCI-H1299) [nM] | IC50 (HCT-15) [nM] | IC50 [8] [nM] | IC50 [9] [nM] | Kd (Tubulin beta-1 chain [10]) |
| --- | --- | --- | --- | --- | --- | --- | --- | --- | --- | --- | --- | --- | --- |
| CN[C@H](C(=O)N[C@H](C(=O)N(C)[C@H](C[C@@H](C)C(=O)O)C(C)C)C(C)(C)C)C(C)(C)c1ccccc1 | 8.5 | 99 | 19.1 | 4000 | 1320 |  |  |  |  |  |  |  |  |
| CN[C@H](C(=O)N[C@H](C(=O)N(C)[C@H](/C=C(\C)C(=O)N1CCN(C)CC1)C(C)C)C(C)(C)C)C(C)(C)c1ccccc1 | 33 | 69 | 60 |  | 2330 | 15 | 3 |  |  |  |  |  |  |
| CN[C@H](C(=O)N[C@H](C(=O)N[C@H](/C=C(\C)C(=O)O)C(C)C)C(C)(C)C)C(C)(C)c1ccccc1 | 43 | 79 | 130 |  | > 3000 |  |  | 23 | 54 | 204 |  |  |  |
| CCCC[C@@H](/C=C(\C)C(=O)O)N(C)C(=O)[C@@H](NC(=O)[C@@H](NC)C(C)(C)c1ccccc1)C(C)(C)C | 36 | 52 | 78 |  | > 3000 |  |  |  | 268 |  | 53 |  |  |
| C/C(=C\[C@H](C(C)C)N(C)C(=O)[C@@H](NC(=O)[C@@H](N(C)CCO)C(C)(C)c1ccccc1)C(C)(C)C)C(=O)O | 45 | 72 | 62 | 1000 | > 3000 |  |  |  |  |  |  |  |  |
| CC/C(=C\[C@H](C(C)C)N(C)C(=O)[C@@H](NC(=O)[C@@H](NC)C(C)(C)c1ccccc1)C(C)(C)C)C(=O)O | 5.4 | 83 | 14 |  | 513 |  | 2 | 6.3 | 19.3 | 20.8 | 6.6 |  |  |
| CN[C@H](C(=O)N[C@H](C(=O)N(C)[C@H](/C=C(\C)C(=O)O)C(C)C)C(C)(C)C)C(C)(C)c1ccc(OC)cc1 | 1.4 | 91 | 4.1 | 700 | 143 | 1.6 | 0.1 | 1.1 | 10 | 6.9 |  | 7.3 |  |
| CN[C@H](C(=O)N[C@H](C(=O)N(C)[C@H](/C=C(\C)C(=O)N1CCOCC1)C(C)C)C(C)(C)C)C(C)(C)c1ccccc1 | 42 | 69 | 75 |  | 1190 |  | 3 |  |  |  |  |  |  |
| CN[C@H](C(=O)N[C@H](C(=O)N(C)[C@H](/C=C(\C)C(=O)O)C(C)C)C(C)(C)C)C(C)(C)c1ccccc1 [TALTOBULIN] |  | 88 |  | 260 | 77.4 | 1.6 | 0.2 | 1.4 | 6.8 | 4.2 | 1.8 | 3.7 |  |
| CN[C@H](C(=O)N[C@H](C(=O)N(C)[C@H](/C=C(\C)C(=O)O)C(C)C)C(C)C)C(C)(C)c1ccccc1 | 5.2 | 78 | 11 |  | 288 | >3 | 0.7 |  |  |  |  |  |  |
| CN[C@H](C(=O)N[C@H](C(=O)N(C)[C@H](/C=C(\C)C(=O)O)C(C)C)C(C)(C)SC)C(C)(C)c1ccccc1 | 2.7 | 76 | 7.1 | 700 | 303 |  | 0.5 | 3 | 15.8 | 18.6 | 6 |  |  |
| CNC(=O)/C(C)=C/[C@H](C(C)C)N(C)C(=O)[C@@H](NC(=O)[C@@H](NC)C(C)(C)c1ccccc1)C(C)(C)C | 68 | 78 | 129 |  | 1590 |  |  |  | 90 | 25.5 |  | 657 |  |
| CCN[C@H](C(=O)N[C@H](C(=O)N(C)[C@H](/C=C(\C)C(=O)O)C(C)C)C(C)(C)C)C(C)(C)c1ccccc1 | 1.6 | 96 | 2.4 |  | 114 |  |  |  |  |  |  |  |  |
| CN[C@H](C(=O)N[C@H](C(=O)N(C)[C@H](/C=C(\C)C(=O)O)C(C)C)C(C)(C)C)[C@@H](C)c1ccccc1 | 207 | 84 | 414 |  | > 3000 |  |  |  |  |  |  |  |  |
| CN[C@@H](C(=O)N[C@H](C(=O)N(C)[C@H](/C=C(\C)C(=O)O)C(C)C)C(C)(C)C)C(C)(C)c1ccccc1 (single isomer, unassigned) | 28 | 91 | 39 |  | 879 |  |  | 37 | 79 | 58 |  |  | Weak binding |
| CN[C@@H](Cc1ccccc1)C(=O)N[C@H](C(=O)N(C)[C@H](/C=C(\C)C(=O)O)C(C)C)C(C)(C)C | 603 | 66 | 646 |  | > 3000 |  |  |  |  |  |  |  |  |
| C=CC[C@H](C(=O)N[C@H](C(=O)N(C)[C@H](/C=C(\C)C(=O)O)C(C)C)C(C)(C)C)C(C)(C)c1ccccc1 | 1150 | 63 | 1200 |  | > 6000 |  |  |  |  |  |  |  |  |
